Values belong to the compound of their own block, whether it stands above or below them. The source made the active and inactive calls. No cut-off for these calls is given here.
Assays:
[1] = molecular target: T1, Solute carrier family 2, facilitated glucose transporter member 1 (Homo sapiens) (UniProt P11166); assay: Inhibition of GLUT1 in human brain microvascular endothelial cells assessed as decrease in glycolysis at 20 nmol/L; conditions: Endothelial cell
T1 sequence (whole entry): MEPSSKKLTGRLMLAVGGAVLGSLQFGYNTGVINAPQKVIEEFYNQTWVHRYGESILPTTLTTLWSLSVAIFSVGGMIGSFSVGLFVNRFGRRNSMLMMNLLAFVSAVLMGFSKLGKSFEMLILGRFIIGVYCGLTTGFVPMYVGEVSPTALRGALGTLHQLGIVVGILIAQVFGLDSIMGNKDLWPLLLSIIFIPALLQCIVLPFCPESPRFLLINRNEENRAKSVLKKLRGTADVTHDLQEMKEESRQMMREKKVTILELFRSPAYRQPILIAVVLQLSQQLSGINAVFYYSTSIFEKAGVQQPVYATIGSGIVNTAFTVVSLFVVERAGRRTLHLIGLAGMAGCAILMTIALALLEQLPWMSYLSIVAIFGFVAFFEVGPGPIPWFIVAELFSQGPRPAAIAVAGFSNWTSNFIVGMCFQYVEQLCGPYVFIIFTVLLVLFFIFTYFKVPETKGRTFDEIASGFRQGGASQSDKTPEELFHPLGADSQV
Summary of the method: (§1)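 Glycolytic flux read as 3H2O release: cells kept 2 hrs in culture medium containing D-[5-3H]-glucose at 0.4 µCi/ml final. Supernatant sealed in glass vials, 3H2O captured over 48 h at 37°C on water-soaked paper in hanging wells, then counted by scintillation. Inhibitor exposure 24 hrs from the day after seeding.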

[2] = molecular target: T1, Solute carrier family 2, facilitated glucose transporter member 1 (Homo sapiens); assay: Inhibition of GLUT1 in human retinal microvascular endothelial cells assessed as decrease in sprouting angiogenesis; assay type: cell-based; conditions: Endothelial cell
Summary of the method: (§2)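 Spheroids of 1000 ECs per 25 µl hanging drop formed overnight in 20% methylcellulose/EGM2, then embedded in 5 mg/ml fibrinogen gel in EGM2 with or without inhibitor and/or 1 µg/ml mitomycin C. Same medium overlaid on gel. Fixed with 4% PFA after 24 hrs and photographed.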

[3] = molecular target: T2, Solute carrier family 2, facilitated glucose transporter member 1 (Mus musculus) (UniProt P17809); assay: Inhibition of GLUT1 in mouse primary endothelial cells assessed as decrease in glucose transport; assay type: cell-based; conditions: Endothelial cell
T2 sequence (whole entry): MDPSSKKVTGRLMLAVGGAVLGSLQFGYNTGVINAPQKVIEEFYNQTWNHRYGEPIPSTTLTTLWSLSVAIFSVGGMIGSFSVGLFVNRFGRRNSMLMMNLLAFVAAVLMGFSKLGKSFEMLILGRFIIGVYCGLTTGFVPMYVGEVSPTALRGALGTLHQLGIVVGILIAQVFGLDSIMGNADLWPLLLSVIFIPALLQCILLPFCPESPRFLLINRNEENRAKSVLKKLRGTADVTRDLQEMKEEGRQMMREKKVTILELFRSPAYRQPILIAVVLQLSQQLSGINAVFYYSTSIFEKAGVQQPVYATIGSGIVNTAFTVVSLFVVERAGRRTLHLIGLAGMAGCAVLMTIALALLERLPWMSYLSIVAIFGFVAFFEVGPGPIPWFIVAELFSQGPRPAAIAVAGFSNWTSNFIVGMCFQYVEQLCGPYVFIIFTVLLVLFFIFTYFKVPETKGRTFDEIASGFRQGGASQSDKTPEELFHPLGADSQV

[4] = molecular target: T2, Solute carrier family 2, facilitated glucose transporter member 1 (Mus musculus); assay: Inhibition of GLUT1 in mouse BEND3 cells assessed as increase in AMP/ATP ratio at 20 nmol/L; assay type: cell-based
[5] = molecular target: T2, Solute carrier family 2, facilitated glucose transporter member 1 (Mus musculus); assay: Inhibition of GLUT1 in mouse BEND3 cells assessed as complete inhibition of [14C]-3-O-methylglucose transport at 20 nmol/L after 2 hrs by glucose transport assay; assay type: cell-based
Summary of the method: (§3)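 Cells pre-held 2 hrs at 37°C in serum-free DMEM with inhibitor or DMSO vehicle, DPBS-washed, then given 20 mM 3-O-methylglucose carrying 1 µCi/ml [14C]-3MG in DPBS plus inhibitor for 30 min uptake. Stopped and washed with ice-cold 50 mM glucose in PBS, lysed in 0.1 N NaOH, counted by liquid scintillation. Triplicate measurements.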

[6] = molecular target: T2, Solute carrier family 2, facilitated glucose transporter member 1 (Mus musculus); assay: Inhibition of GLUT1 in mouse BEND3 cells assessed as reduced phosphorylation of RPS6 at 20 nmol/L by Western blot analysis; assay type: cell-based
[7] = molecular target: T1, Solute carrier family 2, facilitated glucose transporter member 1 (Homo sapiens); assay: Inhibition of GLUT1 in HUVEC assessed as decrease in glucose transport; assay type: cell-based; summary of the method: as §3
[8] = molecular target: T1, Solute carrier family 2, facilitated glucose transporter member 1 (Homo sapiens); assay: Inhibition of GLUT1 in human brain microvascular endothelial cells assessed as decrease in sprouting angiogenesis; conditions: Endothelial cell, dose 20.0 nmol/L; summary of the method: as §2
[9] = molecular target: T2, Solute carrier family 2, facilitated glucose transporter member 1 (Mus musculus); assay: Inhibition of GLUT1 in mouse primary endothelial cells assessed as decrease in glycolysis; assay type: cell-based; conditions: Endothelial cell; summary of the method: as §1
[10] = molecular target: T1, Solute carrier family 2, facilitated glucose transporter member 1 (Homo sapiens); assay: Inhibition of GLUT1 in human retinal microvascular endothelial cells assessed as decrease in glycolysis at 20 nmol/L; assay type: cell-based; conditions: Endothelial cell, time 2.0 hrs; summary of the method: as §1
[11] = molecular target: T2, Solute carrier family 2, facilitated glucose transporter member 1 (Mus musculus); assay: Inhibition of GLUT1 in mouse BEND3 cells assessed as reduced phosphorylation of S6K1 at 20 nmol/L by Western blot analysis; assay type: cell-based
[12] = molecular target: T2, Solute carrier family 2, facilitated glucose transporter member 1 (Mus musculus); assay: Inhibition of GLUT1 in mouse BEND3 cells assessed as cell migration at 20 nmol/L by scratch wound assay in presence of mitomycin C; assay type: cell-based
Summary of the method: (§4)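 Confluent monolayers, pre-treated 24 hrs with inhibitor or 1 µg/ml mitomycin C where indicated, scratched with a pipette tip and imaged (T0). Then incubated in EGM2 and fixed with 4% PFA when control closure was near complete. Gap areas measured; closure % = (1 − Tx gap/T0 gap) × 100.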

[13] = molecular target: T2, Solute carrier family 2, facilitated glucose transporter member 1 (Mus musculus); assay: Inhibition of GLUT1 in mouse BEND3 cells assessed as decrease in [14C]-3-O-methylglucose transport after 2 hrs by glucose transport assay; assay type: cell-based; summary of the method: as §3
[14] = molecular target: T2, Solute carrier family 2, facilitated glucose transporter member 1 (Mus musculus); assay: Inhibition of GLUT1 in mouse BEND3 cells assessed as decrease in cell proliferation at 20 nmol/L; assay type: cell-based
Summary of the method: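 Proliferation measured after 24 hrs of inhibitor as [6-3H]-thymidine incorporation: 2 hrs with 1 µCi/ml final in culture medium, ethanol fixation 15 min at 4°C, 10% TCA precipitation, 0.1 N NaOH lysis, and scintillation counting.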

[15] = molecular target: T1, Solute carrier family 2, facilitated glucose transporter member 1 (Homo sapiens); assay: Inhibition of GLUT1 in HUVEC assessed as sprouting angiogenesis at 40 nmol/L in presence of mitomycin C; assay type: cell-based; summary of the method: as §2
[16] = molecular target: T2, Solute carrier family 2, facilitated glucose transporter member 1 (Mus musculus); assay: Inhibition of GLUT1 in mouse BEND3 cells assessed as reduction in glycolytic metabolite at 20 nmol/L; assay type: cell-based
[17] = molecular target: T2, Solute carrier family 2, facilitated glucose transporter member 1 (Mus musculus); assay: Inhibition of GLUT1 in mouse BEND3 cells assessed as slight decrease in cell migration at 20 nmol/L by scratch wound assay; assay type: cell-based; summary of the method: as §4
[18] = molecular target: T1, Solute carrier family 2, facilitated glucose transporter member 1 (Homo sapiens); assay: Inhibition of GLUT1 in HUVEC assessed as decrease in sprouting angiogenesis at 40 nmol/L; assay type: cell-based; summary of the method: as §2
[19] = molecular target: T1, Solute carrier family 2, facilitated glucose transporter member 1 (Homo sapiens); assay: Inhibition of GLUT1 in HUVEC assessed as decrease in glycolysis; assay type: cell-based; summary of the method: as §1
[20] = molecular target: T2, Solute carrier family 2, facilitated glucose transporter member 1 (Mus musculus); assay: Inhibition of GLUT1 in mouse BEND3 cells assessed as decrease in glycolysis at 20 nmol/L relative to cytochalasin B; assay type: cell-based; conditions: time 2.0 hrs; summary of the method: as §1
[21] = molecular target: T2, Solute carrier family 2, facilitated glucose transporter member 1 (Mus musculus); assay: Inhibition of GLUT1 in mouse BEND3 cells assessed as increase in p53/p21 ratio at 20 nmol/L by Western blot analysis; assay type: cell-based
Summary of the method: (§5)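 bEND3 lysed in Laemmli buffer, denatured 5 min at 95°C, and 15 µg protein run on 4-20% gels and transferred to PVDF. Probed overnight in 5% milk/TBST with antibodies to phospho-AMPKα (Thr172), AMPKα, p53 and p21, with β-actin.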

[22] = molecular target: T2, Solute carrier family 2, facilitated glucose transporter member 1 (Mus musculus); assay: Inhibition of GLUT1 in mouse BEND3 cells assessed as reduced phosphorylation of mTORC1 at 20 nmol/L by Western blot analysis; assay type: cell-based
[23] = molecular target: T2, Solute carrier family 2, facilitated glucose transporter member 1 (Mus musculus); assay: Inhibition of GLUT1 in mouse BEND3 cells assessed as activation of AMPK at 20 nmol/L by Western blot analysis; assay type: cell-based; summary of the method: as §5
[24] = test system: BEND3; assay: Inhibition of GLUT in mouse BEND3 cells assessed as decrease in cell migration at 20 micromol/L; assay type: cell-based; conditions: dose 20.0 µmol/L
[25] = test system: BEND3; assay: Inhibition of GLUT in mouse BEND3 cells assessed as decrease in cell proliferation at 20 micromol/L; assay type: cell-based; conditions: dose 20.0 µmol/L
[26] = test system: BEND3; assay: Inhibition of GLUT in mouse BEND3 cells assessed as decrease of [14C]-3-O-methylglucose transport at 20 micromol/L after 2 hrs by glucose transport assay; assay type: cell-based; conditions: dose 20.0 µmol/L
Summary of the method: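 bEND3 cells were treated with inhibitor or DMSO vehicle for 24 hrs, then held in serum-free DMEM for 2 hrs at 37°C with inhibitor or vehicle and washed. Uptake ran 30 min in DPBS with 20 mM 3-O-methylglucose plus 1 µCi/ml 14C-3MG, still with inhibitor. It was stopped with ice-cold 50 mM glucose in PBS, cells lysed in 0.1 N NaOH, and counted by LSC; triplicate.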

inhibition [1]: Active
inhibition [2]: Active
inhibition [3]: Active
inhibition [4]: Active
inhibition [5]: Active
inhibition [6]: Active
inhibition [7]: Active
inhibition [8]: Active
inhibition [9]: Active
inhibition [10]: Active
inhibition [11]: Active
inhibition [12]: inactive
inhibition [13]: Active
inhibition [14]: 40%
inhibition [15]: inactive
inhibition [16]: Active
inhibition [17]: Active
inhibition [18]: Active
inhibition [19]: Active
inhibition [20]: Active
inhibition [21]: Active
inhibition [22]: Active
inhibition [23]: Active
SMILES: Cc1c(NC(=O)c2cc(C(N)=O)nc3cc(F)ccc23)c(C(F)(F)F)nn1Cc1ccc(C#N)cc1

SMILES: C=C1[C@@H](C)[C@H]2[C@H](Cc3ccccc3)NC(=O)[C@]23OC(=O)/C=C/[C@H](O)CCC[C@@H](C)C/C=C/[C@H]3[C@@H]1O
inhibition [24]: Active
inhibition [25]: Active
inhibition [26]: Active

Reference: ChEMBL document CHEMBL5712091, “Role of the GLUT1 Glucose Transporter in Postnatal CNS Angiogenesis and Blood-Brain Barrier Integrity” (Circ Res, 2020)
